Assay results as given in the M2OR odorant receptor database.
Residue numbers refer to the chain shown, from its start.

What was measured:
Conditions in all cases: stereoisomer not certain
[1] = biological target: T1, OR5M8 (Homo sapiens) (UniProt Q8NGP6)
T1 sequence (whole entry): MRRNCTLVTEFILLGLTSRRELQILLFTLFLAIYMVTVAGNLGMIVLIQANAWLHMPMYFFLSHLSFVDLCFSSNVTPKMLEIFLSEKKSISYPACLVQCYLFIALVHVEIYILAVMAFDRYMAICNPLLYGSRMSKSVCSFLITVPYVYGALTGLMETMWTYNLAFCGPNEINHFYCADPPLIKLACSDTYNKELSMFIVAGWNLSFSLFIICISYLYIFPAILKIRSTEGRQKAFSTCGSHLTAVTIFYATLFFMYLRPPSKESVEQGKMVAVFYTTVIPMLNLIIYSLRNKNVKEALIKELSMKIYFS
In short: (§1)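 Transient luciferase assays in mammalian cell lines were common, though methods varied by source. The values come from published papers and their supplementary material, with extra details from the original authors when needed. Responsive refers to a measured signal the original authors judged statistically different from baseline, and non-responsive (inactive) to the remainder.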

[2] = biological target: T2, OR5M9 (Homo sapiens) (UniProt Q8NGP3)
T2 sequence (whole entry): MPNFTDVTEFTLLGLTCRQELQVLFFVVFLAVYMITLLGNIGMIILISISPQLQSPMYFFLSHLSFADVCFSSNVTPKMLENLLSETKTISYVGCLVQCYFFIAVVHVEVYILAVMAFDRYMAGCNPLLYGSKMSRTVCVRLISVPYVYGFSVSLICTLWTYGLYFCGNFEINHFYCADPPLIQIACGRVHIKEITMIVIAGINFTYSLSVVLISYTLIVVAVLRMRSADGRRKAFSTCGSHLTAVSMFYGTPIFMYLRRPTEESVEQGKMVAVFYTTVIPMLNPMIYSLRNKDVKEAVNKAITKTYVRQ
In short: as §1

[3] = system: T3, OR5MA L2F C311H
T3 sequence (whole entry): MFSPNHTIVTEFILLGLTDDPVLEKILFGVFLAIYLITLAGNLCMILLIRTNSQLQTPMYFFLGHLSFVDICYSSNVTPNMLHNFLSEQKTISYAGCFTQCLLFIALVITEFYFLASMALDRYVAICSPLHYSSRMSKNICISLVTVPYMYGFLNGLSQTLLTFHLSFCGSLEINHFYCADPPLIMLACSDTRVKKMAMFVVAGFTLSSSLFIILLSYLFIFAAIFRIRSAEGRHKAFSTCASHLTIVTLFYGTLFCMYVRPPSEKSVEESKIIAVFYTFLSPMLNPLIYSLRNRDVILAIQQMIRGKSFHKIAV
In short: as §1

[4] = system: T4, OR5MA L2F Q54H C311H
T4 sequence (whole entry): T3 sequence (whole entry) with Q54H
In short: as §1

[5] = biological target: T5, OR5P2 (Homo sapiens) (UniProt Q8WZ92)
T5 sequence (whole entry): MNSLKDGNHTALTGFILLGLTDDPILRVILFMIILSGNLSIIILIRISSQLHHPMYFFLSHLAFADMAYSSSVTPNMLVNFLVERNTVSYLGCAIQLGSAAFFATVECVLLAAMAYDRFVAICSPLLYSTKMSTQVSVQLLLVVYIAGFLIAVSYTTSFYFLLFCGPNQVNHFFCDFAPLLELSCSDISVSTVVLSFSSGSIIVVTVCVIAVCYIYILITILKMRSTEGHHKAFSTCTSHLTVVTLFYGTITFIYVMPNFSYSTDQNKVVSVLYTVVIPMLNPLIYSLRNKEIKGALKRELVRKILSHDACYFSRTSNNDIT
In short: as §1

[6] = biological target: T6, OR5P3 (Homo sapiens) (UniProt Q8WZ94)
T6 sequence (whole entry): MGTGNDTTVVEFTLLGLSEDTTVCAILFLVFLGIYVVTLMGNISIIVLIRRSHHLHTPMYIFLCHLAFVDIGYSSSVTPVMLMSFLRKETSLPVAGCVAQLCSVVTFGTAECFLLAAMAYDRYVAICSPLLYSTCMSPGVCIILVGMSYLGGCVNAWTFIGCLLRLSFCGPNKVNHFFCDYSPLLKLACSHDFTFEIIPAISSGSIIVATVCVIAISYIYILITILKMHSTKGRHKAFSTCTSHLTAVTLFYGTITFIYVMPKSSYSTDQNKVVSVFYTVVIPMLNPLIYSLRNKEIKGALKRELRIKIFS
In short: as §1

[7] = system: T7, OR5P3 L301R
T7 sequence (whole entry): T6 sequence (whole entry) with L301R
In short: as §1

[8] = system: T8, OR5R1 C122R S128G F184L
T8 sequence (whole entry): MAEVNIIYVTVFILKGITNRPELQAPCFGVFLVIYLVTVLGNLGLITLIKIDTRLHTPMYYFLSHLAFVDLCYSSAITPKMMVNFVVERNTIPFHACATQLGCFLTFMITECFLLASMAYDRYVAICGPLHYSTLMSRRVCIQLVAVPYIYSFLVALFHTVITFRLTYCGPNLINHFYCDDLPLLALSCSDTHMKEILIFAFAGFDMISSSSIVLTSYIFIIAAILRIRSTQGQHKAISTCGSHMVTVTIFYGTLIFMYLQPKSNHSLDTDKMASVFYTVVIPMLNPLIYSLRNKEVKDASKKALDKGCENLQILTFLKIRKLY
In short: as §1

[9] = biological target: T9, OR5T1 (Homo sapiens) (UniProt Q8NG75)
T9 sequence (whole entry): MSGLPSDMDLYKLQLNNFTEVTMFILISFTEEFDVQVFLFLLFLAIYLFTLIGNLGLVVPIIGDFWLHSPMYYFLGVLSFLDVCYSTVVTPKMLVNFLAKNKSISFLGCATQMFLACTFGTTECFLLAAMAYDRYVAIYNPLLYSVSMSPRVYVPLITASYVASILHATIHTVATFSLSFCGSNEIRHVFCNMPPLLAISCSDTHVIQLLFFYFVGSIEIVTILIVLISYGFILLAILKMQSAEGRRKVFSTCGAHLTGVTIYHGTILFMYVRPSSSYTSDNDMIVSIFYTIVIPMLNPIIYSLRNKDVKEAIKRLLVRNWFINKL
In short: as §1

[10] = biological target: T10, OR5T2 (Homo sapiens) (UniProt Q8NGG2)
T10 sequence (whole entry): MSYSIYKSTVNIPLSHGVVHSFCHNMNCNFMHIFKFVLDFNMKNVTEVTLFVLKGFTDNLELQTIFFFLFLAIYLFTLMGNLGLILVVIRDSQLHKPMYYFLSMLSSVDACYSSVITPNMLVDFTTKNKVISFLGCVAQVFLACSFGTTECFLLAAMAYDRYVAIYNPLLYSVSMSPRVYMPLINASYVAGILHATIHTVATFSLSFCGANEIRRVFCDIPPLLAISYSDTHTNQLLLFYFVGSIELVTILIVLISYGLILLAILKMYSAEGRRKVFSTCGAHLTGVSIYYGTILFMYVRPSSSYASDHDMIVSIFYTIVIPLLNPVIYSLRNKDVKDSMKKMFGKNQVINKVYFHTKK
In short: as §1

Measured: odorant receptor agonist call;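 also: active if original authors judged signal statistically different from baseline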

Cc1cnc(C)c(C)n1
inactive: all assays above

CCC(S)C(C)CO (stereo unspecified)
inactive: [1] | [2] | [5] | [6] | [9] | [10]

CCCCCCCCCC(=O)[O-].[H+]
inactive: [6]

CCCCCOC(=O)CCCCC
inactive: [6]

CC12CCC(CC1=O)C2(C)C (stereo unspecified)
inactive: [6]

CCCCCC(S)C(C)CO (stereo unspecified)
inactive: [1] | [2] | [5] | [6] | [9] | [10]

O=C1CCOc2ccccc21
inactive: [6]

c1ccccc1
inactive: [6]

CC(CO)CS (stereo unspecified)
inactive: [1] | [2] | [5] | [6] | [9] | [10]

CCC1OC(=O)C(O)=C1C (stereo unspecified)
inactive: all assays above

CC(=O)c1c(C)c([N+](=O)[O-])c(C(C)(C)C)c([N+](=O)[O-])c1C
inactive: [1] | [2] | [5] | [6] | [9] | [10]

CC1=NC(C)C(C)S1 (stereo unspecified)
inactive: all assays above

CCCCC(S)C(C)CO (stereo unspecified)
inactive: [1] | [2] | [5] | [6] | [9] | [10]

CCCCCCC=CCCC=O
inactive: all assays above

CCCC(S)CCOC(C)=O (stereo unspecified)
inactive: all assays above

O=c1ccc2ccccc2o1
active: [6]

CCCCCC(=O)C(C)C(C)=O (stereo unspecified)
inactive: [1] | [2] | [5] | [6] | [9] | [10]

CC1=C(O)C(=O)OC1C (stereo unspecified)
inactive: all assays above

CCC1OC(C)=C(O)C1=O (stereo unspecified)
inactive: all assays above

CC1=C(O)C(=O)C(C)O1 (stereo unspecified)
inactive: all assays above

CCCCOC=O
inactive: [6]

CCOC(=O)C(C)C
inactive: [6]

CCCCCCCCO
inactive: [6]

CC1CCCCCCCCCCCCC(=O)C1 (stereo unspecified)
inactive: [1] | [2] | [5] | [6] | [9] | [10]

CCCCCC(=O)CC
inactive: [6]

O=C1Cc2ccccc2O1
inactive: [6]

C=C(C)C1CCC(C)C(=O)C1 (stereo unspecified)
inactive: [6]

CCCCCCO
active: [6]

CCCCCC1=C(C)CCC1=O
inactive: [6]
